ChEMBL document CHEMBL1154686, “Pyrazoline bearing benzimidazoles: search for anticancer agent” (2010)

Columns and labels:
Type in all cases: functional
MDA-MB-231 = experiment: Growth inhibition of human MDA-MB-231 cells after 48 hrs by SRB assay; settings: MDA-MB-231, 48 h
In short: (§1)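 NCI-60 panel protocol with adherent lines. Cells were seeded at 5,000–40,000 cells/well, depending on doubling time, and pre-incubated 24 h at 37 °C, 5% CO₂. Time-zero plates were TCA-fixed at drug addition. Drugs were dissolved in DMSO and exposed for 48 h. Cells were fixed with cold TCA (final 10%) for 60 min at 4 °C, stained with 0.4% SRB in 1% acetic acid for 10 min, solubilized with 10 mM trizma base, and read at A515.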

PC-3 = experiment: Growth inhibition of human PC3 cells after 48 hrs by SRB assay; settings: PC-3, 48 h; in short: as §1
TK-10 = experiment: Growth inhibition of human TK10 cells after 48 hrs by SRB assay; settings: TK-10, 48 h
In short: (§2)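 NCI 60-cell panel, five-dose format: cells plated at 5,000–40,000/well by doubling time, preincubated 24 h at 37 °C, 5% CO2; time-zero plates TCA-fixed. Compound dissolved in DMSO, five concentrations (0.01, 0.1, 1, 10, 100 µM) plus control, 48 h. Cells fixed with cold TCA, stained with 0.4% SRB in 1% acetic acid, bound dye solubilized in 10 mM trizma base, absorbance at 515 nm. GI50 taken from [(Ti–Tz)/(C–Tz)]×100 = 50.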

ACHN = experiment: Growth inhibition of human ACHN cells after 48 hrs by SRB assay; in short: as §1
U-251 = experiment: Growth inhibition of human U251 cells after 48 hrs by SRB assay; settings: U-251, 48 h; in short: as §2
HOP-92 = experiment: Growth inhibition of human HOP92 cells after 48 hrs by SRB assay; settings: HOP-92, 48 h; in short: as §1
COLO 205 = experiment: Growth inhibition of human COLO205 cells after 48 hrs by SRB assay; settings: COLO 205, 48 h; in short: as §1
LOX IMVI = experiment: Growth inhibition of human LOXIMVI cells after 48 hrs by SRB assay; in short: as §1
[1] = Growth inhibition of human Hs 578T cells after 48 hrs by SRB assay; in short: as §1
[2] = read-out: LC50 (the source's name)

Q: For `COc1ccc(C2CC(c3nc4ccccc4[nH]3)=NN2c2ccccc2)cc1OC` (configuration not stated), which GI50 (MDA-MB-231) is on record?
A: 7.19 µM

Q: And the TGI (MDA-MB-231)?
A: 91.5 µM

Q: And the CC50 (MDA-MB-231; [2])?
A: > 100 µM

Q: And the GI50 (PC-3)?
A: 6.27 µM

Q: And the TGI (PC-3)?
A: 49 µM

Q: What about the CC50 (PC-3; [2]) of the same molecule?
A: > 100 µM

Q: And the GI50 (TK-10)?
A: 15.7 µM

Q: And the TGI (TK-10)?
A: 65.9 µM

Q: What about the CC50 (TK-10; [2]) of the same molecule?
A: > 100 µM

Q: What about the GI50 (ACHN) of the same molecule?
A: 14 µM

Q: What about the TGI (ACHN) of the same molecule?
A: > 100 µM

Q: And the CC50 (ACHN; [2])?
A: > 100 µM

Q: What about the GI50 (U-251) of the same molecule?
A: 7.67 µM

Q: And the TGI (U-251)?
A: 80.2 µM

Q: What about the CC50 (U-251; [2]) of the same molecule?
A: > 100 µM

Q: What about the GI50 (HOP-92) of the same molecule?
A: 3.89 µM

Q: What about the TGI (HOP-92) of the same molecule?
A: > 100 µM

Q: And the CC50 (HOP-92; [2])?
A: > 100 µM

Q: And the GI50 (COLO 205)?
A: 9.88 µM

Q: What about the TGI (COLO 205) of the same molecule?
A: 33.2 µM

Q: And the CC50 (COLO 205; [2])?
A: > 100 µM

Q: What about the GI50 (LOX IMVI) of the same molecule?
A: 5.1 µM

Q: What about the TGI (LOX IMVI) of the same molecule?
A: 21.7 µM

Q: What about the CC50 (LOX IMVI; [2]) of the same molecule?
A: 62.9 µM

Q: And the GI50 [1]?
A: 6.18 µM

Q: And the TGI [1]?
A: 41.2 µM

Q: And the CC50 [1, 2]?
A: > 100 µM
